Results published in PMC6045484 (ACS Omega, 2018).
In brackets after ≈: the same amount, converted by molar mass.

Key:
[1] = test system: P. falciparum (W2); assay: in vitro antimalarial activity, plasmodial LDH; assay type: cell-based, Plasmodium falciparum; conditions: Plasmodium falciparum, W2, 72 h, read-out: P. falciparum (W2) IC50, CQ-resistant W2 strain, 72 h
Outline: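 P. falciparum-infected erythrocytes (2% parasitemia, 2% hematocrit) in RPMI 1640 with 10% human serum and 60 μg/mL amikacin. Exposed to test compound dilutions for 72 h at 37 °C under 90% N2/5% O2/5% CO2. LDH measured with Malstat reagent (30 min, room temperature), then NBT/PES for 1 h in the dark, stopped with 5% acetic acid, read at 650 nm. IC50 from dose-response curves.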

[2] = test system: C. albicans ATCC90028; assay: in vitro antifungal activity; assay type: cell-based, Candida albicans; conditions: Candida albicans; for IC50: ATCC90028, read-out: C. albicans IC50; for MFC: ATCC90028, read-out: C. albicans MFC; for MIC: ATCC90028, read-out: C. albicans MIC
Outline: (§1)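 Modified NCCLS broth method in Sabouraud dextrose. Inoculum set by OD630 to 1.5 × 10^3 CFU/mL. Test compound serially diluted in 20% DMSO/saline, duplicate wells, up to 20 μg/mL. Incubated 70–74 h at 35 °C; 530 nm read before and after. IC50 is 50% growth inhibition; MIC is no detectable growth. MFC from clear wells subcultured on agar. Amphotericin B control.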

[3] = test system: L. donovani promastigotes; assay: in vitro antileishmanial activity, alamarBlue assay; assay type: cell-based, Leishmania donovani; conditions: 48 h; for IC50: read-out: L. donovani IC50, promastigotes, 48 h
[4] = test system: C. neoformans ATCC90113; assay: in vitro antifungal activity; assay type: cell-based, Cryptococcus neoformans; conditions: Cryptococcus neoformans; for IC50: ATCC90113, read-out: C. neoformans IC50; for MFC: ATCC90113, read-out: C. neoformans MFC; for MIC: ATCC90113, read-out: C. neoformans MIC
Outline: as §1

[5] = test system: A. fumigatus ATCC 90906; assay: in vitro antifungal activity; assay type: cell-based, Aspergillus fumigatus; conditions: Aspergillus fumigatus; for IC50: ATCC90906, read-out: A. fumigatus IC50; for MFC: ATCC90906, read-out: A. fumigatus MFC; for MIC: ATCC90906, read-out: A. fumigatus MIC
Outline: as §1

[6] = test system: MRSA (ATCC33591); assay: in vitro antibacterial activity; assay type: cell-based, methicillin-resistant Staphylococcus aureus; conditions: Staphylococcus aureus, ATCC33591|MRSA, read-out: MIC, MRSA
Outline: (§2)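 Test compound serially diluted in 20% DMSO/saline and plated in duplicate, up to 20 μg/mL. Inoculum in cation-adjusted Mueller–Hinton broth, pH 7.3, set by OD630 to 5 × 10^5 CFU/mL. Incubated 16–20 h at 35 °C; 530 nm read before and after. IC50 is 50% growth inhibition; MIC is no detectable growth. MBC from clear wells subcultured on agar. Ciprofloxacin control.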

[7] = test system: M. intracellulare (ATCC23068); assay: in vitro antibacterial activity, modified alamarBlue procedure; assay type: cell-based, Mycobacterium intracellulare; conditions: Mycobacterium intracellulare; for IC50: ATCC23068, read-out: IC50 (concentration that affords 50% growth inhibition), M. intracellulare; for MBC: ATCC23068, read-out: MBC (minimum bactericidal concentration), M. intracellulare; for MIC: ATCC23068, read-out: MIC, M. intracellulare
Outline: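 Modified alamarBlue microplate method. Test compound serially diluted in 20% DMSO/saline, duplicate wells, up to 20 μg/mL. Inoculum 2.0 × 10^6 CFU/mL in Middlebrook 7H9 with OADC, pH 7.3, containing 5% alamarBlue. Incubated 70–74 h at 37 °C, 10% CO2; fluorescence 544ex/590em read before and after. MIC: no blue-to-pink change. MBC by subculturing blue wells on agar. Ciprofloxacin control.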

[8] = test system: SA (ATCC29213); assay: in vitro antibacterial activity; assay type: cell-based; conditions: Staphylococcus aureus; for IC50: ATCC29213, read-out: IC50 (concentration that affords 50% growth inhibition), SA; for MBC: ATCC29213, read-out: MBC (minimum bactericidal concentration), SA; for MIC: ATCC29213, read-out: MIC, SA
Outline: as §2

[9] = test system: SK-MEL, KB, BT-549, SK-OV-3, VERO and LLC-PK1 cells; assay: cytotoxicity, neutral red uptake assay; assay type: cell-based, mammalian; conditions: highest test concentration 4760 ng/mL
Outline: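 Cells seeded at 25 000/well and allowed 24 h to reach confluence. Test compound was then added and incubated 48 h. Viable cells were counted by a modified neutral red uptake method. The panel was four human cancer lines and two noncancerous mammalian kidney lines. Doxorubicin served as positive control and DMSO as negative control.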

[10] = test system: P. falciparum (D6); assay: in vitro antimalarial activity, plasmodial LDH; assay type: cell-based, Plasmodium falciparum; conditions: Plasmodium falciparum, D6, 72 h, read-out: P. falciparum (D6) IC50

Row | SMILES | IC50 [1] [µg/mL] | IC50 [2] [µg/mL] | MFC [2] [µg/mL] | MIC [2] [µg/mL] | IC50 [4] [µg/mL] | MFC [4] [µg/mL] | MIC [4] [µg/mL] | IC50 [5] [µg/mL] | MFC [5] [µg/mL] | MIC [5] [µg/mL] | MIC [6] [µg/mL] | IC50 [7] [µg/mL] | MBC [7] [µg/mL] | MIC [7] [µg/mL] | IC50 [8] [µg/mL] | MBC [8] [µg/mL] | MIC [8] [µg/mL] | cytotoxicity CTX [9] | IC50 [10] [µg/mL] | also measured
1 | C[C@@H]1CC[C@H]2[C@@H](C)C(=O)O[C@@H]3O[C@@]4(C)CC[C@@H]1[C@]32OO4 [ART, artemisinin, reference compound] | 0.009 (≈ 0.0319 µM) | – | – | – | – | – | – | – | – | – | – | – | – | – | – | – | – | – | – | –
2 | C[C@@H]1[C@H](O)[C@@H](C)/C=C/C=C/C=C/C=C/C=C/C=C/C=C/[C@H](O[C@@H]2O[C@H](C)[C@@H](O)[C@H](N)[C@@H]2O)C[C@@H]2O[C@](O)(C[C@@H](O)C[C@@H](O)[C@H](O)CC[C@@H](O)C[C@@H](O)CC(=O)O[C@H]1C)C[C@H](O)[C@H]2C(=O)O [amphotericin B (AMP), amphotericin B, reference compound] | – | 0.17 (≈ 0.184 µM) | 1.25 (≈ 1.35 µM) | 0.63 (≈ 0.682 µM) | 0.3 (≈ 0.325 µM) | 0.63 (≈ 0.682 µM) | 0.63 (≈ 0.682 µM) | 0.68 (≈ 0.736 µM) | 2.5 (≈ 2.71 µM) | 1.25 (≈ 1.35 µM) | – | – | – | – | – | – | – | – | – | IC50 ([3]; Leishmania donovani): 0.1 µg/mL (≈ 0.108 µM); IC90 ([3]; Leishmania donovani, read-out: L. donovani IC90, promastigotes, 48 h): 0.3 µg/mL (≈ 0.325 µM)
3 | O=C(O)c1cn(C2CC2)c2cc(N3CCNCC3)c(F)cc2c1=O [ciprofloxacin, reference compound] | – | – | – | – | – | – | – | – | – | – | 0.25 (≈ 0.754 µM) | 0.28 (≈ 0.845 µM) | 1 (≈ 3.02 µM) | 0.5 (≈ 1.51 µM) | 0.13 (≈ 0.392 µM) | 1 (≈ 3.02 µM) | 0.5 (≈ 1.51 µM) | – | – | –
4 | CCCCOc1c(OC)cc(NC(C)CCCN)c2nc(C(C)(C)C)ccc12 (stereo not shown) [compound 45, N^4-(5-Butoxy-2-tert-butyl-6-methoxyquinolin-8-yl)pentane-1,4-diamine] | 3.3 (≈ 8.51 µM) | > 20 | > 20 | > 20 | > 20 | > 20 | > 20 | > 20 | > 20 | > 20 | > 20 | > 20 | > 20 | > 20 | > 20 | > 20 | > 20 | NC (NC, not cytotoxic up to 4760 ng/mL (4.76 μg/mL)) | > 4.76 | –
5 | CCCCOc1c(OC)cc(NC(C)CCCNC(=O)C(N)CCCCN)c2nc(C(C)(C)C)ccc12 (stereo not shown) [compound 90, 2,6-Diamino-N-(4-(5-butoxy-2-tert-butyl-6-methoxyquinolin-8-ylamino)pentyl)-hexanamide] | 2.9 (≈ 5.62 µM) | > 20 | > 20 | > 20 | > 20 | > 20 | > 20 | > 20 | > 20 | > 20 | > 20 | > 20 | > 20 | > 20 | > 20 | > 20 | > 20 | NC (NC, not cytotoxic up to 4760 ng/mL (4.76 μg/mL)) | 4.7 (≈ 9.11 µM) | –
6 | CCCCOc1c(OC)cc(NC(C)CCCNC(=O)C(N)CCCN)c2nc(C(C)(C)C)ccc12 (stereo not shown) [compound 91, 2,5-Diamino-N-(4-(5-butoxy-2-tert-butyl-6-methoxyquinolin-8-ylamino)pentyl)-pentanamide] | 1.3 (≈ 2.59 µM) | > 20 | > 20 | > 20 | > 20 | > 20 | > 20 | > 20 | > 20 | > 20 | > 20 | > 20 | > 20 | > 20 | > 20 | > 20 | > 20 | NC (NC, not cytotoxic up to 4760 ng/mL (4.76 μg/mL)) | 2.8 (≈ 5.58 µM) | –
7 | CCCCCOc1c(OC)cc(NC(C)CCCNC(=O)C(N)CCCN)c2nc(C(C)(C)C)ccc12 (stereo not shown) [compound 93, 2,5-Diamino-N-(4-(2-tert-butyl-6-methoxy-5-(pentyloxy)quinolin-8-ylamino)-pentyl)pentanamide] | 0.87 (≈ 1.69 µM) | > 20 | > 20 | > 20 | 10.1 (≈ 19.6 µM) | > 20 | > 20 | > 20 | > 20 | > 20 | > 20 | 8.99 (≈ 17.4 µM) | > 20 | > 20 | > 20 | > 20 | > 20 | NC (NC, not cytotoxic up to 4760 ng/mL (4.76 μg/mL)) | 1 (≈ 1.94 µM) | –
8 | CCCCCCOc1c(OC)cc(NC(C)CCCNC(=O)C(N)CCCN)c2nc(C(C)(C)C)ccc12 (stereo not shown) [compound 100, 2,5-Diamino-N-(4-(2-tert-butyl-5-(hexyloxy)-6-methoxyquinolin-8-ylamino)-pentyl)pentanamide] | 0.73 (≈ 1.38 µM) | > 20 | > 20 | > 20 | > 20 | > 20 | > 20 | > 20 | > 20 | > 20 | > 20 | 9.34 (≈ 17.6 µM) | > 20 | > 20 | > 20 | > 20 | > 20 | NC (NC, not cytotoxic up to 4760 ng/mL (4.76 μg/mL)) | 0.86 (≈ 1.62 µM) | –
9 | CCCCCCOc1c(OC)cc(NC(C)CCCNC(=O)C(N)CCCNC(=N)N)c2nc(C(C)(C)C)ccc12 (stereo not shown) [compound 101, 2-Amino-N-(4-(2-tert-butyl-5-(hexyloxy)-6-methoxyquinolin-8-ylamino)pentyl)-5-guanidinopentanamide] | 0.33 (≈ 0.577 µM) | > 20 | > 20 | > 20 | 14.3 (≈ 25 µM) | > 20 | > 20 | > 20 | > 20 | > 20 | > 20 | 18.4 (≈ 32.2 µM) | > 20 | 20 (≈ 35 µM) | 8.87 (≈ 15.5 µM) | > 20 | > 20 | NC (NC, not cytotoxic up to 4760 ng/mL (4.76 μg/mL)) | 0.8 (≈ 1.4 µM) | –
10 | CCCCCCCOc1c(OC)cc(NC(C)CCCNC(=O)C(N)CCCCN)c2nc(C(C)(C)C)ccc12 (stereo not shown) [compound 109, 2,6-Diamino-N-(4-(2-tert-butyl-5-(heptyloxy)-6-methoxyquinolin-8-ylamino)-pentyl)hexanamide] | 0.68 (≈ 1.22 µM) | > 20 | > 20 | > 20 | > 20 | > 20 | > 20 | > 20 | > 20 | > 20 | > 20 | > 20 | > 20 | > 20 | > 20 | > 20 | > 20 | NC (NC, not cytotoxic up to 4760 ng/mL (4.76 μg/mL)) | 0.8 (≈ 1.43 µM) | –
11 | N=C(N)c1ccc(OCCCCCOc2ccc(C(=N)N)cc2)cc1 [pentamidine, reference compound] | – | – | – | – | – | – | – | – | – | – | – | – | – | – | – | – | – | – | – | IC50 ([3]; Leishmania donovani): 1.4 µg/mL (≈ 4.11 µM); L. donovani IC50 ([3]; promastigotes): 1.1 µg/mL
